Measured values as given in ChEMBL document CHEMBL4613292, “5,6-Dihydroxypyrimidine Scaffold to Target HIV-1 Nucleocapsid Protein” (ACS Med Chem Lett, 2020).

Test system: not listed separately
Assay: (§1) Selectivity index, ratio of CC50 for human HeLa cells assessed as reduction in cell viability to EC50 for wild-type HIV1 NL4-3 infected in human TZM-bl cells infected with supernatants from virus-infected human MT2 cells treated with compound for 48 to 72 hrs assessed as reduction in viral replication after 2 days by bright Glo-luciferase reporter gene assay based BiCycle assay
Assay type: toxicity
Conditions: read-out: Ratio CC50/EC50; call rule not given here
How it was run: (§2)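 Selectivity index is CC50 from the respective cytotoxicity assay (HeLa or PBMC) divided by EC50 from the two-round MT-2/TZM-bl NL4-3 assay.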
In the case of `C[C@@H](NC(=O)c1nc(-c2cc(C(F)(F)F)ccn2)nc(O)c1O)C1CCCCC1`, the selectivity ratio is reported as 15.
`C[C@H](NC(=O)c1nc(-c2ccccn2)nc(O)c1O)C1CCCCC1` gave a selectivity ratio of 3.

Test system: not listed separately
Assay: Half life in human plasma at 3 uM by LC-MS/MS analysis
Assay type: ADME, cell-free
Conditions: not given
In the case of `C[C@@H](NC(=O)c1nc(-c2cc(C(F)(F)F)ccn2)nc(O)c1O)C1CCCCC1`, the half-life at 3 µM is reported as > 1 h.

Molecular target: Voltage-gated inwardly rectifying potassium channel KCNH2 (Homo sapiens, UniProt Q12809)
Sequence (Q12809 whole entry): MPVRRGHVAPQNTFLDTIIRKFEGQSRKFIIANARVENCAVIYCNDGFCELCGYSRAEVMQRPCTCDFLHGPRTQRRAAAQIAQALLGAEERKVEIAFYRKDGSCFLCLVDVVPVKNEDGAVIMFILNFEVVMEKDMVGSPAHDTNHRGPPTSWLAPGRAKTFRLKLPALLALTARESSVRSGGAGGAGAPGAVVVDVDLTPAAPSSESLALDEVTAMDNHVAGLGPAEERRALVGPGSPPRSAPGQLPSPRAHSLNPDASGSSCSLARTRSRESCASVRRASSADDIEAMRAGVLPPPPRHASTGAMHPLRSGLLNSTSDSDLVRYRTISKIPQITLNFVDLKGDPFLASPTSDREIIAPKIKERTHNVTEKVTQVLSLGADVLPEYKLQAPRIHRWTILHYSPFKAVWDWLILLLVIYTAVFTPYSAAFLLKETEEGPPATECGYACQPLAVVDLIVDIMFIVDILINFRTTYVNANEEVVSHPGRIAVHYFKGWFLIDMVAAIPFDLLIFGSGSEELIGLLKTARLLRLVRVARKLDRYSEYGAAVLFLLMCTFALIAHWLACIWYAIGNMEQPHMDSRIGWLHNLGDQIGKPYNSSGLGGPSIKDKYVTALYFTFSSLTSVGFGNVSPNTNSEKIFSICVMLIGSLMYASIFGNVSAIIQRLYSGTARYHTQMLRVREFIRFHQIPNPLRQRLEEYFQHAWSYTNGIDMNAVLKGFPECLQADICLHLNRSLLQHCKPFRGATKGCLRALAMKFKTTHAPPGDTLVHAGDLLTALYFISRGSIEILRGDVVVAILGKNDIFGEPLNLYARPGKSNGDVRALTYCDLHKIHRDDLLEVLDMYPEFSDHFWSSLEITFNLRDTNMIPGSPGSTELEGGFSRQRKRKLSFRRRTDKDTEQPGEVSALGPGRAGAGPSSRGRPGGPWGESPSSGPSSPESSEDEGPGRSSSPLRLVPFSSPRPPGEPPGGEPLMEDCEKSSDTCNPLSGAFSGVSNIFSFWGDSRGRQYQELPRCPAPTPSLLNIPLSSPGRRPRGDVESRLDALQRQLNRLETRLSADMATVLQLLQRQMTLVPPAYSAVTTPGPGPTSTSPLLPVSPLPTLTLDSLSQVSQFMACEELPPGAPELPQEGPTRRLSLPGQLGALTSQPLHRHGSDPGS
Assay: Displacement of Tracer Red from human ERG measured after 4 hrs by fluorescence polarization assay
Conditions: not given
In the case of `C[C@@H](NC(=O)c1nc(-c2cc(C(F)(F)F)ccn2)nc(O)c1O)C1CCCCC1`, the IC50 is reported as > 30 µM.

Test system: not listed separately
Assay: Half life in mouse plasma at 3 uM by LC-MS/MS analysis
Assay type: ADME, cell-free
Conditions: not given
With `C[C@@H](NC(=O)c1nc(-c2cc(C(F)(F)F)ccn2)nc(O)c1O)C1CCCCC1` the half-life at 3 µM was > 1 h.

Molecular target: Cytochrome P450 2D6 (Homo sapiens, UniProt P10635)
Sequence (P10635 whole entry): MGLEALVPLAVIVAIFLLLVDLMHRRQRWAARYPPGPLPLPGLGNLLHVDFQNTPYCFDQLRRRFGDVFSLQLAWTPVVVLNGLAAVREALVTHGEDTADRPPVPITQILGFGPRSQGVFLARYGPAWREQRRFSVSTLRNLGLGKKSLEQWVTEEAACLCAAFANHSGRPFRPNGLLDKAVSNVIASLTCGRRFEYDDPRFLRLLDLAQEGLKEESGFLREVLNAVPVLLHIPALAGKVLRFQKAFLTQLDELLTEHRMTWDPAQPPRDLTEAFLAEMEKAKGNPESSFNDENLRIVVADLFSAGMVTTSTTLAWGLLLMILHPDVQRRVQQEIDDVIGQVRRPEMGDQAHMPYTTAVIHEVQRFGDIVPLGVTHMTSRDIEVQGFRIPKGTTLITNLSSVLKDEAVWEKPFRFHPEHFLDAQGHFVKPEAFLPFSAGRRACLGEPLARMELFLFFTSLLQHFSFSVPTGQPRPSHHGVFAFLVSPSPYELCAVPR
Assay: Inhibition of human microsomal CYP2D6 expressed in baculovirus infected insect cells using luciferin-ME as substrate preincubated with enzyme/substrate mixture for 30 mins followed by further incubation with NADPH for 30 mins by CYP450 luciferase Glo assay
Assay type: ADME
Conditions: not given
For `C[C@@H](NC(=O)c1nc(-c2cc(C(F)(F)F)ccn2)nc(O)c1O)C1CCCCC1`, the IC50 was > 30 µM.

Test system: not listed separately
Assay: Inhibition of HIV1 Nucleocapsid protein (11 to 55 residues) assessed as reduction in NC-induced cTAR DNA destabilization by measuring intrinsic fluorescence using Alexa488-5'-cTAR-3'-Dabcyl oligonucleotide as substrate at 20 degree C incubated for 15 mins by fluorescence assay
Design: species or system Human immunodeficiency virus 1
Conditions: not given
How it was run: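 Fluorescence NC-inhibition assay following destabilisation of cTAR DNA, the complement of the HIV-1 transactivation response element, dual-labelled with Alexa488 dye and Dabcyl quencher. NC protein at 1 μM, so the lowest measurable IC50 is 0.5 μM.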
With `O=C(NCC1CCCCC1)c1nc(-c2cccnc2)nc(O)c1O` the IC50 was “Not Active”.
For `O=C(NCC1CCCCC1)c1nc(-c2ccccc2)nc(O)c1O`, the IC50 was “Not Active”.
For `CC(c1ccccc1)c1nc(O)c(O)c(C(=O)NCC2CCCCC2)n1` (stereo not given), the IC50 was “Not Active”.
With `CC(C)(C)c1nc(O)c(O)c(C(=O)NCC2CCCCC2)n1` the IC50 was “Not Active”.
For `O=C(NCc1ccccc1)c1nc(-c2ccccn2)nc(O)c1O`, the IC50 was “Not Active”.

Same assay, conditions: read-out: IC50
`C[C@@H](NC(=O)c1nc(-c2cc(C(F)(F)F)ccn2)nc(O)c1O)C1CCCCC1` showed an IC50 of 12 µM.
In the case of `C[C@H](NC(=O)c1nc(-c2ccccn2)nc(O)c1O)C1CCCCC1`, the IC50 is reported as 47 µM.

Test system: not listed separately
Assay: Half life in human hepatocytes at 3 uM by LC-MS/MS analysis
Assay type: ADME, cell-based, Hepatocyte
Conditions: not given
In the case of `C[C@@H](NC(=O)c1nc(-c2cc(C(F)(F)F)ccn2)nc(O)c1O)C1CCCCC1`, the half-life at 3 µM is reported as > 4 h.

Molecular target: T1, Cytochrome P450 1A2 (Homo sapiens, UniProt P05177)
T1 sequence (P05177 whole entry): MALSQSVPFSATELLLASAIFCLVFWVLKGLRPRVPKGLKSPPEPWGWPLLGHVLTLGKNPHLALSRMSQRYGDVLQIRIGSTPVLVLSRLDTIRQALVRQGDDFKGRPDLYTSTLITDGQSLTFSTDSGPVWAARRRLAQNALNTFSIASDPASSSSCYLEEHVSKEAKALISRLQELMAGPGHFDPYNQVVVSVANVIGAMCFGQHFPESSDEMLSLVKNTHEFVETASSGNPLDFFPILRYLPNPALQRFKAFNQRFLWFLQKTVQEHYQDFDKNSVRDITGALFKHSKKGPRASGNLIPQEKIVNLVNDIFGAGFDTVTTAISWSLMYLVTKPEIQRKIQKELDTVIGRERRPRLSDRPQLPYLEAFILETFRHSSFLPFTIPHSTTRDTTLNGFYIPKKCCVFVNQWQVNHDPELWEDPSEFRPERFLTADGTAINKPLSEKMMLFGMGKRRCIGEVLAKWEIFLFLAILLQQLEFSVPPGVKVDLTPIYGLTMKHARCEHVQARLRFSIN
Assay: Inhibition of human microsomal CYP1A2 expressed in baculovirus infected insect cells using luciferin-1A2 as substrate preincubated with enzyme-substrate mixture for 30 mins followed by further incubation with NADPH for 30 mins by CYP450 luciferase Glo assay
Assay type: ADME
Conditions: not given
For `C[C@@H](NC(=O)c1nc(-c2cc(C(F)(F)F)ccn2)nc(O)c1O)C1CCCCC1`, the IC50 was > 30 µM.

Test system: not listed separately
Assay: Cytotoxicity against phytohemagglutinin and interleukin-2-stimulated human PBMC cells assessed as reduction in cell viability measured after 7 days by MTS assay
Assay type: cell-based
Conditions: not given
For `C[C@@H](NC(=O)c1nc(-c2cc(C(F)(F)F)ccn2)nc(O)c1O)C1CCCCC1`, the CC50 at 168 h was 1.1 µM.
Compound `C[C@H](NC(=O)c1nc(-c2ccccn2)nc(O)c1O)C1CCCCC1` has a CC50 at 168 h of 2.4 µM.

Test system: not listed separately
Assay: Half life in mouse hepatocytes at 3 uM by LC-MS/MS analysis
Assay type: ADME, cell-based, Hepatocyte
Conditions: not given
In the case of `C[C@@H](NC(=O)c1nc(-c2cc(C(F)(F)F)ccn2)nc(O)c1O)C1CCCCC1`, the half-life at 3 µM is reported as 2.4 h.

Test system: not listed separately
Assay: Selectivity index, ratio of CC50 for human PBMC cells stimulated with phytohemagglutinin and interleukin-2 assessed as reduction in cell viability measured after 7 days by MTS assay to EC50 for wild-type HIV1 NL4-3 infected in human TZM-bl cells infected with supernatants from virus-infected human MT2 cells treated with compound for 48 to 72 hrs assessed as reduction in viral replication after 2 days by bright Glo-luciferase reporter gene assay based BiCycle assay
Assay type: toxicity
Conditions: read-out: Ratio CC50/EC50
How it was run: as §2
For `C[C@@H](NC(=O)c1nc(-c2cc(C(F)(F)F)ccn2)nc(O)c1O)C1CCCCC1`, the selectivity ratio at 7 days was 3.
In the case of `C[C@H](NC(=O)c1nc(-c2ccccn2)nc(O)c1O)C1CCCCC1`, the selectivity ratio at 7 days is reported as 12.

Molecular target: Cytochrome P450 3A4 (Homo sapiens, UniProt P08684)
Sequence (P08684 whole entry): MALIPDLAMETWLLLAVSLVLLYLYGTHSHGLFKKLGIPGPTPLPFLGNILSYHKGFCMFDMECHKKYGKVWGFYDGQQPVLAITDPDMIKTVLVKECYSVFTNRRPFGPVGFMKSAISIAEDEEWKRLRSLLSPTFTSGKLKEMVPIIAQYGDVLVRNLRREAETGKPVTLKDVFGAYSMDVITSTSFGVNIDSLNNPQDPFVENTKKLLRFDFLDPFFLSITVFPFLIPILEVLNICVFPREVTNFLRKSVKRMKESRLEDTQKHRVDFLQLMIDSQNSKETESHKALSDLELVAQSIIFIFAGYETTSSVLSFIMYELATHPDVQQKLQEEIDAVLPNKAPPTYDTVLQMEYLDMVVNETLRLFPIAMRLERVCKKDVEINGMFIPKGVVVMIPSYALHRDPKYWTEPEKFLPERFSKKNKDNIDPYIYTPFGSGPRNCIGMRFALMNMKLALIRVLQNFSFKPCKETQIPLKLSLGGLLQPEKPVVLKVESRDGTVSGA
Assay: Inhibition of human microsomal CYP3A4 expressed in baculovirus infected insect cells using luciferin-IPA as substrate preincubated with enzyme/substrate mixture for 30 mins followed by further incubation with NADPH for 30 mins by CYP450 luciferase Glo assay
Assay type: ADME
Conditions: not given
With `C[C@@H](NC(=O)c1nc(-c2cc(C(F)(F)F)ccn2)nc(O)c1O)C1CCCCC1` the IC50 was > 30 µM.

Test system: not listed separately
Assay: Cytotoxicity against human HeLa cells assessed as reduction in cell viability
Assay type: cell-based
Conditions: not given
For `C[C@@H](NC(=O)c1nc(-c2cc(C(F)(F)F)ccn2)nc(O)c1O)C1CCCCC1`, the CC50 was 6 µM.
`C[C@H](NC(=O)c1nc(-c2ccccn2)nc(O)c1O)C1CCCCC1` gave a CC50 of 0.6 µM.

Test system: Human immunodeficiency virus 1
Assay: as §1, with “Antiviral activity against” for “Selectivity index, ratio of CC50 for human HeLa cells assessed as reduction in cell viability to EC50 for”
Assay type: functional, organism-based
Conditions: Human immunodeficiency virus 1, NL4-3, TZM
How it was run: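 Two-round cell assay over the full replication cycle: MT-2 T cells are infected with wild-type reference strain NL4-3 in the first round, and reporter TZM-bl cells are infected in the second round. Values are given as mean ± deviation.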
For `C[C@@H](NC(=O)c1nc(-c2cc(C(F)(F)F)ccn2)nc(O)c1O)C1CCCCC1`, the EC50 was 0.4 µM.
With `C[C@H](NC(=O)c1nc(-c2ccccn2)nc(O)c1O)C1CCCCC1` the EC50 was 0.2 µM.
